FLuc stim CS – FLuc activators, initial screening, artefact control for FLuc-dependent activation tests, biochemical, ATPlite luminescence. Luciferin 4-monooxygenase (Photinus pyralis), P08659. ATPlite luciferase biochemical, 10 min; 0 = ATP-free wells, 1 = DMSO control. activation factor at 10 µM. 200,000 tested, under 10 active. AID 1027, 2008;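 active = luciferase activation factor, scaled between plate controls, of at least 2 with compound at 10 µM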
Target sequence (P08659 whole entry, looked up): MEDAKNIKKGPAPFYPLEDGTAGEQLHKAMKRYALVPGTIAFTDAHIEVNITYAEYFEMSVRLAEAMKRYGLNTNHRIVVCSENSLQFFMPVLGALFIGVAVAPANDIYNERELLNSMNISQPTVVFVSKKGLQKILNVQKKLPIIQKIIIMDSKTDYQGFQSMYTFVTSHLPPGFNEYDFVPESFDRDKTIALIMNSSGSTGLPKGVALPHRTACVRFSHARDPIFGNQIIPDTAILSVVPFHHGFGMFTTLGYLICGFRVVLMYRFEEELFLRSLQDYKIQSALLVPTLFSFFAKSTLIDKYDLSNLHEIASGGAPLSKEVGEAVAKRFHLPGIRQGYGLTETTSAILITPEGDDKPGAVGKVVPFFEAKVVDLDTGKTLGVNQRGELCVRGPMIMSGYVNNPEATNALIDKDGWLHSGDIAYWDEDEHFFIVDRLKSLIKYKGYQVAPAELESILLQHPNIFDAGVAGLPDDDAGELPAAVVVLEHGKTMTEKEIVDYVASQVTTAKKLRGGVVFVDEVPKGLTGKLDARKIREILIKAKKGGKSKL
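Material: luciferase plus luciferin reagent, cell-free. Medium: PBS buffer for ATP. Also added: ATP substrate, dispensed from a 10.24 µM working solution in PBS. Doses: test compounds dosed from 2 mM stocks in 100% DMSO. Incubation: 10 min post-reagent at room temperature. Technique: light output (luminescence). Read-out basis: luminescence gain marking luciferase activators.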
FLuc inh counter – firefly luciferase enzyme inhibitors, primary screen, artefact control for luciferase-based inhibitor screens, biochemical, luminescence, ATPLite; Luciferin 4-monooxygenase (Photinus pyralis), P08659; 10 min; inhibition, % at 10 µM; hit rate 1.5% among 200,000; AID 1006, 2008;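 active = inhibition above about 50% when tested at 10 µM, limit read from the data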
G6PDH counter – L. mesenteroides G6PDH inhibitors, counter-screen for G6PDH-coupled screening assays, biochemical, Leuconostoc mesenteroides enzyme; Purified L. mesenteroides G6PDH, diaphorase/resazurin coupled fluorescence, 45 min; hit rate 0.12% among 200,000; inhibition, % at 5 µM; in the data active = inhibition above about 50%
Diaphorase inh – diaphorase inhibitors and chemical oxidizers, primary screen, counter-screen for diaphorase-coupled primary assays, biochemical, uHTS, resorufin fluorescence | diaphorase resazurin-to-resorufin fluorescence, NADH, 16 min; bacterial (C. kluyveri) enzyme, not human | inhibition, % at 20 µM | hit rate 0.69% among 190,000 | AID 1217, 2008;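 active = primary screen inhibition at 20 µM above a set limit, cut at about 50% in these data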;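 also: plate controls were DMSO with full reaction for no effect and wells lacking NADH for full effect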
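Test system: bacterial diaphorase enzyme (C. kluyveri); Quantity: 0.14 U/mL diaphorase, enzyme working solution; Times: reaction incubation of 16 min at room temperature; Measured by: fluorescence of resorufin formed from resazurin, Ex 544/Em 590 nm; Benchmarks: positive control minus NADH, DMSO neutral control.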
Diaphorase act – compounds boosting diaphorase resazurin reduction – biochemical, uHTS, resorufin fluorescence, counter-screen for diaphorase-coupled primary assays, primary screen; Diaphorase/resazurin coupled assay, 16 min; hits give high values; 1 = vehicle wells, 0 = NADH-free wells; hit rate 0.005% among 190,000; activation factor at 20 µM;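 active = diaphorase activity raised at least twofold by the compound at 20 µM; inactive = activation factor below 2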
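test system = bacterial diaphorase enzyme (C. kluyveri) | quantity = enzyme 0.07 U/mL final | reagent = NADH substrate 0.114 mM plus resazurin dye 0.1 mM, final | incubation = 16 min enzyme reaction, ambient temperature | buffer or medium = HEPES pH 7.4 buffer with MgCl2 and Tween 20 | signal = fluorescence of resorufin, 544 nm excitation, 590 nm emission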
* marks the source's active call; other numbers are inactive results. Compounds with a hit are over-represented: about 2.3% of the library has one in this group of screens.

Results for O=C(Nc1ccc2nc(-c3ccco3)[nH]c2c1)c1ccco1 ?
FLuc stim CS: 0.2; FLuc inh counter: 80*; G6PDH counter: 11; Diaphorase inh: 15; Diaphorase act: 0.9

Results for O=c1c(CN2CCN(c3ccccn3)CC2)coc2ccccc12 ?
FLuc stim CS: 1; FLuc inh counter: 0; G6PDH counter: -5; Diaphorase inh: 12; Diaphorase act: 0.9

How did CCCCNC(=O)c1sc(=S)n2c1[nH]c(=O)c1ccccc12 do in these assays?
FLuc stim CS: 1; FLuc inh counter: -5; G6PDH counter: 4; Diaphorase inh: 67*; Diaphorase act: 0.3

How did CC(=O)c1ccc2c(c1)C1C=CCC1C(C(=O)O)N2 (configuration not stated) do in these assays?
FLuc stim CS: 0.9; FLuc inh counter: 5; G6PDH counter: 7; Diaphorase inh: 77*; Diaphorase act: 0.2

Results for Cn1cccc1C(=O)NC(=O)COC(=O)C12CC3CC(CC(O)(C3)C1)C2 ?
FLuc stim CS: 0.4; FLuc inh counter: 57*; G6PDH counter: 2; Diaphorase inh: 15; Diaphorase act: 0.9

How did Cc1cc(/C=c2\sc3nc4ccccc4n3c2=O)c(C)n1-c1ccc(C(=O)O)cc1 do in these assays?
FLuc stim CS: 1; FLuc inh counter: -1; G6PDH counter: -1; Diaphorase inh: 32; Diaphorase act: 0.7

Results for Cc1ccc(-c2cc(-c3ccccc3)no2)c(O)c1 ?
FLuc stim CS: 0.1; FLuc inh counter: 87*; G6PDH counter: 0; Diaphorase inh: 2; Diaphorase act: 1

What do the screens show for `C=CCN1C(=O)/C(=C\c2ccc(Oc3nc(N4CCOCC4)nc(N4CCOCC4)n3)c(OC)c2)SC1=S`?
FLuc stim CS: 1; FLuc inh counter: -4; G6PDH counter: 3; Diaphorase inh: 1; Diaphorase act: 1

What do the screens show for `COc1ccc2oc(=Nc3cccc(F)c3)c(C(N)=O)cc2c1`?
FLuc stim CS: 1; FLuc inh counter: -5; G6PDH counter: 2; Diaphorase inh: 0; Diaphorase act: 1

How did Cc1cc(C)c(S(=O)(=O)NNC(=O)C2CCN(Cc3ccccc3)CC2)c(C)c1 do in these assays?
FLuc stim CS: 1; FLuc inh counter: -1; G6PDH counter: 5; Diaphorase inh: 2; Diaphorase act: 1

What do the screens show for `O=C1c2ccccc2C(=O)c2c1cccc2N1CCOCC1`?
FLuc stim CS: 0.9; FLuc inh counter: 6; G6PDH counter: 9; Diaphorase inh: 14; Diaphorase act: 0.9

What do the screens show for `O=C(CCc1ccc(Oc2cc([N+](=O)[O-])cc([N+](=O)[O-])c2)cc1)N1CCCCCC1`?
FLuc stim CS: 1; FLuc inh counter: 1; G6PDH counter: -26; Diaphorase inh: 3; Diaphorase act: 1

What do the screens show for `Oc1ccc2ccccc2c1CN1CCN(c2ccccc2)CC1`?
FLuc stim CS: 1; FLuc inh counter: -5; G6PDH counter: 8; Diaphorase inh: 17; Diaphorase act: 0.8

What do the screens show for `O=c1c(C=NCc2cccnc2)c(C(F)(F)F)[nH]n1-c1nc2ccccc2s1`?
FLuc stim CS: 0.3; FLuc inh counter: 74*; G6PDH counter: 2

What do the screens show for `O=[N+]([O-])c1ccc(Sc2cccc3cccnc23)c2cccnc12`?
FLuc stim CS: 1; FLuc inh counter: -2; G6PDH counter: 23; Diaphorase inh: 59*; Diaphorase act: 0.4

How did Cc1cc(C)c(C(N)=O)c(Nc2cccc3ccccc23)n1 do in these assays?
FLuc stim CS: 1.1; FLuc inh counter: -5; G6PDH counter: 4; Diaphorase inh: 91*; Diaphorase act: 0.1

Results for CC(C)c1nc2sc3c(SCC(=O)NCc4ccco4)ncnc3c2c2c1CCC2 ?
FLuc stim CS: 1; FLuc inh counter: 0; G6PDH counter: 16; Diaphorase inh: 56*; Diaphorase act: 0.4

Results for CNC(=O)c1cc2cc(OC)ccc2oc1=N ?
FLuc stim CS: 1; FLuc inh counter: 3; G6PDH counter: -4; Diaphorase inh: 11; Diaphorase act: 0.9

Results for C/C(=N/NC(=O)c1cc(C2CC2)[nH]n1)c1cccs1 ?
FLuc stim CS: 0.2; FLuc inh counter: 84*; G6PDH counter: 0; Diaphorase inh: 4; Diaphorase act: 1

Results for O=C(O)/C=C/C(=O)Nc1ccccc1-c1ccccc1NC(=O)/C=C/C(=O)O ?
FLuc stim CS: 1; FLuc inh counter: -3; G6PDH counter: 11; Diaphorase inh: 3; Diaphorase act: 1

Results for Cc1ccc2sc(-c3ccc(NC(=O)/C=C\C(=O)O)cc3)nc2c1 ?
FLuc stim CS: 0.2; FLuc inh counter: 84*; G6PDH counter: -2; Diaphorase inh: -16; Diaphorase act: 1.2

What do the screens show for `COc1ccc(N/C=C/C(=O)c2ccc(Cl)cc2)cc1`?
FLuc stim CS: 0.7; FLuc inh counter: 35; G6PDH counter: 7; Diaphorase inh: 4; Diaphorase act: 1

What do the screens show for `COc1cccc(/C=C/C(=O)c2ccc[nH]2)c1`?
FLuc stim CS: 0.5; FLuc inh counter: 52*; G6PDH counter: 3; Diaphorase inh: 6; Diaphorase act: 0.9

What do the screens show for `C=CCSc1ncc(CO)n1Cc1ccccc1`?
FLuc stim CS: 1; FLuc inh counter: -1; G6PDH counter: 1; Diaphorase inh: 0; Diaphorase act: 1

Results for O=c1[nH]c(C2CC2)nc2sc3c(c12)CCCC3 ?
FLuc stim CS: 1; FLuc inh counter: 1; G6PDH counter: 27; Diaphorase inh: 11; Diaphorase act: 0.9

Results for COC(=O)C1=C(O)/C(=C\c2ccc(CNS(=O)(=O)c3ccc(Cl)cc3)o2)N=C1C ?
FLuc stim CS: 1; FLuc inh counter: -2; G6PDH counter: -23; Diaphorase inh: 26; Diaphorase act: 0.7

What do the screens show for `CCCCSCc1nc2ccccn2c1Br`?
FLuc stim CS: 1; FLuc inh counter: 0; G6PDH counter: 4; Diaphorase inh: 15; Diaphorase act: 0.8

What do the screens show for `O=C(Nc1sc2c(c1C(=O)O)CCCCC2)c1ccccc1F`?
FLuc stim CS: 0.4; FLuc inh counter: 61*; G6PDH counter: -8; Diaphorase inh: 16; Diaphorase act: 0.8

How did COC(=O)[C@@]1(Cc2ccc(F)cc2)[C@H]2c3cc(C(=O)N4CCCC4)n(CCc4ccc(O)c(O)c4)c3C[C@H]2CN1C(=O)c1ccccc1 do in these assays?
FLuc stim CS: 1; FLuc inh counter: 3; G6PDH counter: 25; Diaphorase inh: 52*; Diaphorase act: 0.5

How did Cc1cc(C(=O)Nc2nc3c(s2)CCCC3)cs1 do in these assays?
FLuc stim CS: 0.3; FLuc inh counter: 70*; G6PDH counter: 5; Diaphorase inh: 18; Diaphorase act: 0.8

Screening results from PubChem.
